# Rows were chosen to be rich in hits. Some 2.4% of all compounds tested hit in one or more screens of this group.
# Hck Nef HTS: inhibitors of Nef-activated human Hck kinase, primary screen, biochemical, Z-Lyte FRET, 384-well, Hck-YEEI. Tyrosine-protein kinase HCK (Homo sapiens), P08631. Recombinant Hck-YEEI plus Nef, Z-Lyte FRET kinase assay. inhibition, % at 20 µM. 220,000 tested, 0.68% active;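 active means Hck-Nef kinase inhibition above about 50%, limit read from the data; inactive means inhibition below that limit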;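 further: 0% = DMSO with Hck plus Nef and 100% = Hck alone without Nef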
# Target sequence (P08631 whole entry, looked up): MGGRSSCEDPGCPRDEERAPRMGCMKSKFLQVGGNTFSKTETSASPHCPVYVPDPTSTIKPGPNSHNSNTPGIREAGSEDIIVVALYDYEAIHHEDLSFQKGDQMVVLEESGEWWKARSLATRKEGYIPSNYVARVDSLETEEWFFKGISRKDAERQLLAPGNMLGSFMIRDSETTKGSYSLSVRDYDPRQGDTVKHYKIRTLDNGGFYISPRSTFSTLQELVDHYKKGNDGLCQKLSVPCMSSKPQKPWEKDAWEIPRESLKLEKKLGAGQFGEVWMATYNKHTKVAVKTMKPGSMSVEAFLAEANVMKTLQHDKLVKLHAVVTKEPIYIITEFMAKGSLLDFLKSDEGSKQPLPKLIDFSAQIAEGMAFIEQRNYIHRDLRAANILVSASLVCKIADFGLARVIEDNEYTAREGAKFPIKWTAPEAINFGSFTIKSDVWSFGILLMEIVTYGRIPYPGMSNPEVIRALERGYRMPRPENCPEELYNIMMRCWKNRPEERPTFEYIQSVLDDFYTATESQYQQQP
# TNF death inh: inhibitors of TNF-alpha triggered necroptosis, primary screen, cell-based, Jurkat FADD-/-, single concentration. AID 463075, 2010. 220,000 tested, 0.068% active. Jurkat FADD-/- TNF necroptosis rescue, ATP luminescence, 24 h; 0 = TNF only, 100 = no-TNF cells. activation (protection from cell death), % at 10 µM;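 active means activation, meaning protection from cell death, of at least 50% relative to plate controls; inactive means activation below 50%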;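 further: necroptosis triggered by 40 ng/mL TNF-alpha added together with compound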
# Dynein transport: inhibitors of GR-EGFP nuclear translocation, primary screen, dynein cargo transport inhibitor project, imaging, high-content, 3617.4 mouse cells. test concentration mostly 20 µM; stimulated with dexamethasone, 1 µM; stronger effect = lower value. z-score, hits read low. 220,000 tested, 0.47% active. AID 1381, 2008;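 active means plate z-score of nuclear minus cytoplasmic receptor signal below a set negative limit, without overly bright fluorescence or cell loss, cut at about -3.5 in these data, passing the limit was not always enough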;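 further: z-score of nuclear minus cytoplasmic ring GR-EGFP intensity difference per well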
#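 Schedule: 48 h induction, then 1 h compound, then 30 min agonist, 37 °C. Buffer or medium: tetracycline-free induction medium containing charcoal-stripped FBS. Reagent: 1.0 µM final dexamethasone stimulus. Evaluation: nuclear versus cytoplasmic GR-EGFP signal, averaged per well. Signal: high-content fluorescence imaging after fixation.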
# zVAD death inh: inhibitors of zVAD-triggered necroptosis, primary screen, L929 cells; viability rescue, % at 10 µM; L929 zVAD necroptosis rescue, ATP luminescence, 24 h; with zVAD 60 µM; 220,000 tested, 0.38% active; AID 1377, 2008;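 active means activation, scaled between plate controls, above about 75%, limit read from the data; inactive means activation under that limit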;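 further: 0% = zVAD with DMSO and 100% = DMSO alone without zVAD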
# MDM2 E3 inh: MDM2-luciferase reporter signal enhancers, primary screen, MDM2 E3 ligase inhibitor project, cell-based, luminescence, 1536-well. E3 ubiquitin-protein ligase Mdm2 (Homo sapiens), Q00987. signal enhancement, % at 5 µM. 210,000 tested, 0.11% active. cell-based MDM2 ubiquitination luciferase reporter, 2 h; 0 = plate control, 100 = twice control, blank-subtracted;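 active means signal enhancement of 30% or more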;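 further: luminescence tracks abundance of the self-degrading MDM2-luciferase fusion protein; higher signal means inhibition of MDM2 E3 ligase activity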
#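 Test system: stable mammalian line carrying autodegrading MDM2–luciferase fusion reporter; quantity: 2000 cells in each well; times: 4 h cell settling then 2 h compound exposure, 37 °C; detection: luminescence with SteadyLite reagent, 15 min at room temperature; evaluation: percent signal gain over controls, blank-subtracted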
# Autophagy HCS: autophagy modulators in MEF cells, primary screen, imaging, high-content, MEF GFP-LC3 | MEF GFP-LC3 puncta imaging; test concentration mostly 10 µM | calls only at 10 µM (by protocol) | 190,000 tested, 0.98% active | AID 463193, 2010;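 active means percentage of spot-positive cells more than 3 SD above its plate mean, without a fluorescence outlier flag or 80% toxicity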;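 further: spot-positive cell cutoff set from DMSO-treated cells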
# * marks the source's active call; other numbers are inactive results; i = inactive; ? = inconclusive; · = no result given; + = active, no number; ! = a repeat was not active.
SMILES,Hck Nef HTS,TNF death inh,Dynein transport,zVAD death inh,MDM2 E3 inh,Autophagy HCS
Fc1ccccc1CNc1ccc(Cl)cc1,1.8,80.7*,-0.308,96.6*,-11.2,i
CCN(CC)c1ccc2c(C)c(CN3CCOCC3)c(=O)oc2c1,102.0*,2.1,-0.751,0.8,-11.9,i
CCCCCCCCn1ccc(=N)cc1,10.8,-13.6,-0.755,1.1,-40.6,·
CCCCN1C(=O)C2(NNc3ccccc3O2)c2ccccc21 (configuration not stated),0.6,-0.6,-2.57,0.4,-19.8,i
COc1ccc(CNC(=O)c2cc3c(=O)n4ccccc4nc3n(Cc3ccco3)c2=N)cc1,1.4,-8.0,-1.88,-0.2,·,i
CCN(C(=O)CSc1nc2ccccc2c(=O)n1C(C)COC)C1CCS(=O)(=O)C1 (configuration not stated),21.9,1.9,0.213,3.5,-11.0,i
CC(=O)Nc1ccc(NC(=O)CSc2nnc(-c3ccco3)o2)cc1,18.1,0.3,-0.176,-0.3,-9.7,+
COc1ccc(NC(=O)CSc2nnnn2C)c([N+](=O)[O-])c1,21.6,-0.2,-0.255,2.4,-6.8,i
CCCCCCCCCCCCCCCCn1cc[n+](C)c1,1.6,-28.2,0.878,6.0,-29.6,+
CCOC(=O)c1cc(C(=O)NCc2ccc(Cl)cc2Cl)nn1C,0.3,-0.5,0.749,0.0,-11.2,i
COc1ccc(C2CN=NC2C(=O)c2ccccc2)cc1 (configuration not stated),20.2,79.3*,-0.204,0.1,·,·
CCN(CC)c1ccc2cc(-c3nnc(-c4ccc(Br)cc4)o3)c(=O)oc2c1,-3.7,-0.3,-5.72*,0.1,·,?
CN(C)c1ccc(/C=C(/C#N)C(=O)NCc2ccccc2)o1,0.1,1.6,1.64,1.3,·,+
Cc1ccc(NS(=O)(=O)c2cc(C(=O)N3CCN(C)CC3)ccc2C)cc1C,7.0,1.0,-0.439,0.0,-3.7,i
CCN(CC)c1ccc(NC(=O)COC(=O)/C=C/c2nc3ccccc3s2)cc1,5.6,-1.4,-1.16,2.7,-0.8,i
CCCCn1cnc(C(=O)OCC)c1N,0.0,2.3,-0.559,·,-2.1,i
NC(=O)CSc1nnc(-c2cccnc2)n1Cc1ccccc1,-5.8,-1.5,-1.19,-0.6,-11.0,i
Cn1c(=O)c2c(nc(Br)n2CCCc2ccccc2)n(C)c1=O,-0.7,0.2,2.46,1.3,5.0,i
NS(=O)(=O)c1ccc(CNC(=O)/C=C/c2cccc([N+](=O)[O-])c2)cc1,13.5,0.0,0.236,0.3,-6.7,·
Cc1ccc2oc(=O)c(/C=C(\O)c3ccco3)nc2c1,7.8,4.5,0.249,5.8,-0.1,·
CC1CCCC(NC(=O)CSc2ccc(F)cc2)C1C (configuration not stated),23.0,4.1,-1.78,1.3,-15.2,i
O=C(/C=C/c1cn(CC(O)CN2CCCCC2)c2ccccc12)c1cccs1 (configuration not stated),-5.8,0.8,-0.639,58.0,-3.7,+
NC(=O)c1sc2nc3c(c(-c4ccco4)c2c1N)CCCC3,1.1,1.3,0.413,0.5,·,·
Cn1c(-c2c(N)n(CCc3ccccc3)c3nc4ccccc4nc23)nc2ccccc21,-4.6,-0.4,0.103,0.4,-14.7,+
Cc1cccc(Cn2cc(/C=C/[N+](=O)[O-])c3ccccc32)c1,3.2,-14.0,-1.17,-0.6,-2.4,i
SMILES,Hck Nef HTS,TNF death inh,Dynein transport,zVAD death inh,MDM2 E3 inh,Autophagy HCS
Cc1cccc(C)c1NC(=O)CS(=O)CC(=O)NCC1OCCc2ccccc21 (configuration not stated),0.2,1.4,0.462,4.4,-5.5,i
CCNC(=O)CSc1nnc(-c2ccccc2Br)n1-c1cccc(C(F)(F)F)c1,4.3,1.8,0.788,-0.2,-13.7,i
Cc1nc2ccc(NC(=O)c3cc([N+](=O)[O-])cc([N+](=O)[O-])c3Cl)cc2s1,3.3,-3.3,-3.58*,11.7,-15.1,i
CCOC(=O)c1sc(=NC(=O)COc2ccc(Cl)cc2)n(C)c1C,21.2,-0.5,2.44,3.7,21.7,+
CCn1c2ccccc2c2cc(CN3CCN(Cc4cc(OC)ccc4O)CC3)ccc21,9.7,1.6,0.965,3.7,-9.7,+
O=C1NCN(c2ccccc2)C12CCN(CCCC(c1ccc(F)cc1)c1ccc(F)cc1)CC2,19.8,1.0,-0.322,0.1,-9.2,+
CC(=O)Oc1ccc(-c2cccc(C(=O)N(C)c3ccc(O)cc3)c2)cc1,-5.4,-0.5,-0.112,8.6,-7.7,i
Cc1cc(NC(=O)CSc2nc(C(C)C)nc3c2c(=O)n(C)c(=O)n3C)no1,0.7,-1.7,-0.0233,-1.0,33.3*,i
O=C(Oc1cc2oc(=O)c3c(c2cc1Cl)CCCC3)c1cccs1,77.9*,0.2,-0.153,0.2,-5.2,i
CC(C)(C#CCN1CCCCC1)OCCOC(c1ccccc1)c1ccccc1,0.8,0.2,-0.863,-0.1,-5.4,i
N#C/C(C(=O)Oc1ccccc1)=C1/Nc2ccccc2-c2ccccc21,4.6,-2.3,0.671,-0.1,8.9,+
Cc1ccc(NC(=O)Cn2c3ccc(F)cc3c3nc4n(c(=O)c32)CCS4)cc1F,-2.6,0.9,-0.121,0.0,-2.7,i
Cc1sc(NC(=O)c2cccs2)c(C(N)=O)c1C,9.4,-0.5,-1.06,75.0*,-7.2,i
Cc1cc(C)c(C(=O)Nc2ccc(Br)c(C(F)(F)F)c2)c(C)c1,6.5,2.4,-0.403,1.7,4.3,i
Cc1ccc(C=C2C(Cl)=C(Cl)C(Cl)=C2Cl)cc1,-9.6,-28.7,-6.16*,3.5,49.4*,·
O=C(Nc1ccc(Cl)c(Cl)c1)Nc1nccs1,10.5,-12.7,-0.483,0.8,·,·
Cn1c(N/N=C/c2ccccc2)nc2sc3c(c2c1=O)CCC3,-0.4,-4.6,-0.0542,0.2,-31.3,i
